ABCB6 inh MLPCN: ABCB6 transporter inhibitors, primary screen, K562-ABCB6 cells, flow cytometry, MLPCN library; 360,000 tested, 0.19% active; K562-ABCB6 porphyrin accumulation, 1 h; active compounds read low; fluorescence ratio to DMSO, % at 10 µM;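 active means fluorescence ratio to DMSO below 75%, the collection mean minus 3 SD; inconclusive means too few cells collected in the well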;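 further: signal is porphyrin accumulated inside mitochondria; 100% equals median channel fluorescence of DMSO control wells; lower ratio means ABCB6 inhibition with less porphyrin fluorescence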
p-CIP stab down: p/CIP-EGFP fusion destabilizers, primary screen, fluorescence, F442A cells; Q05BA5; 290,000 tested, 0.01% active; decrease of EGFP signal, % at 10 µM; AID 1984, 2009; 16 h;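 active means EGFP signal decrease of at least 30% at 10 µM or well 3 SD below plate mean, unless failing retest; inactive means the rest, including hits failing retest or dose response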
Target sequence (Q05BA5 1-1403): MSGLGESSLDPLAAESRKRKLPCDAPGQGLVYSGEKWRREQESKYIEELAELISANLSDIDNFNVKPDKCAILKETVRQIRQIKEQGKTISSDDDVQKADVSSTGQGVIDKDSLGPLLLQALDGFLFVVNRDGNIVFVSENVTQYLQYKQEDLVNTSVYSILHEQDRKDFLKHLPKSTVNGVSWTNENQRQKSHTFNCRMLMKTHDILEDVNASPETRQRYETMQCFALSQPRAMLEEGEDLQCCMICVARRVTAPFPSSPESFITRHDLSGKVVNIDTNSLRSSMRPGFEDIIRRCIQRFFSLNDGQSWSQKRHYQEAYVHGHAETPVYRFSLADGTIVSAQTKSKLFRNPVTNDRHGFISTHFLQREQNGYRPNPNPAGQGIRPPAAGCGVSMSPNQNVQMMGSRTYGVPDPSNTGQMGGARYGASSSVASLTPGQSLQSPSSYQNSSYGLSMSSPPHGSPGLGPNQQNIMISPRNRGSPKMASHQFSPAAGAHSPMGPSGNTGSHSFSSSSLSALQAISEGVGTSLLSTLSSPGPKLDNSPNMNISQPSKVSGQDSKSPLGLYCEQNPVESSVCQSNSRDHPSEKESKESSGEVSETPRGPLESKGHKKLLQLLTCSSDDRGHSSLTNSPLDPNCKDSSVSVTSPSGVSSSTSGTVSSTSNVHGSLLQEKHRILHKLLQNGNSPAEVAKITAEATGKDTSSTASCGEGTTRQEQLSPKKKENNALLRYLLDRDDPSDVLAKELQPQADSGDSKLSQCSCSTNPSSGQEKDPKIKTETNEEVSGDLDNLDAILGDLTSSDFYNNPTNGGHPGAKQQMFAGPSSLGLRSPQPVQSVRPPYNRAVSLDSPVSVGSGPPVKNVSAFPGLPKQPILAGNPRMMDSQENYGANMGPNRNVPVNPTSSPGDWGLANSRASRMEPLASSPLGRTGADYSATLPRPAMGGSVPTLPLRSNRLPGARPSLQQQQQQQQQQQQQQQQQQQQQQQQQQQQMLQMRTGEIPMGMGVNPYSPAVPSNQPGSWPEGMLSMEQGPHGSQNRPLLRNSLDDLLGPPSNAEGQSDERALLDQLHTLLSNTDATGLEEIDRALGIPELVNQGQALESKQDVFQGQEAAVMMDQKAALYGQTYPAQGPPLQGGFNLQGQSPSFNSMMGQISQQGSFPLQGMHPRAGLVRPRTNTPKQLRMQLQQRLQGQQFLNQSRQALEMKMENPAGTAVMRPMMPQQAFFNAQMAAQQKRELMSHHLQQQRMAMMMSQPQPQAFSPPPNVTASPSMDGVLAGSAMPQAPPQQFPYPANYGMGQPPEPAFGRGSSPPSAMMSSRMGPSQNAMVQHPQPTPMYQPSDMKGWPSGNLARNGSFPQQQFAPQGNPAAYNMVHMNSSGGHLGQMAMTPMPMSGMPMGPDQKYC
Cl transport mod: KCC2 cotransporter modulators, thallium flux, primary screen, cell-based, HEK293 KCC2, FluoZin-2 fluorescence, MLSMR; B-score of Tl+ flux slope (higher = more flux/activation; lower = inhibition) at 10 µM; Solute carrier family 12 member 5 (Homo sapiens), Q9H2X9; 190,000 tested, 2.2% active; KCC2 cells, thallium flux FluoZin-2 fluorescence;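 active means thallium flux slope and its plate-corrected score both differing from the plate sample mean at a set confidence after two filtering rounds, in either direction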;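 further: slope of fluorescence scaled to starting intensity during 10 to 20 s after thallium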
V-ATPase pHluor: regulators of yeast V-ATPase proton pumping, primary screen, pHLuorin cytosolic pH fluorescence | S. cerevisiae | response, % at 10 µM | 350,000 tested, 0.37% active | AID 504577, 2011; in the data active means response mostly above about 7.3%, no sharp cut-off; inactive means mostly below about 5.4%; further: actives read high
Dynein cargo inh: inhibitors of GR-EGFP nuclear translocation, primary screen, dynein cargo transport inhibitor project, imaging, high-content, 3617.4 mouse cells; AID 1381, 2008; test concentration mostly 20 µM; stimulated with dexamethasone, 1 µM; active compounds read low; z-score, hits read low; 220,000 tested, 0.47% active;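 active means plate z-score of nuclear minus cytoplasmic receptor signal below a set negative limit, without overly bright fluorescence or cell loss, cut at about -3.5 in these data, passing the limit was not always enough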;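 further: z-score of nuclear minus cytoplasmic ring GR-EGFP intensity difference per well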
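Buffer or medium: tetracycline-free induction medium containing charcoal-stripped FBS / Reagent: dexamethasone agonist, 1.0 µM final, for 30 min / Technique: automated 10x imaging of fixed Hoechst-stained cells / Times: induction 48 h, compound 1 h, agonist 30 min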
KCC2 sec1: KCC2 modulators in sodium-free buffer, confirmation, cell-based, HEK293 KCC2, thallium flux, secondary assay; shares compounds with Cl transport mod; normalised thallium flux (F/F0 slope) at 10 µM; AID 1713, 2009; FluoZin2 fluorescence; active compounds read high; 3,700 tested, 15% active;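 active means thallium flux slope above the same plate's solvent-only control mean plus 3 SD; inconclusive means the two replicate wells disagree; inactive means no significant difference from solvent-only control wells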
KCC2 bumet counter: thallium flux persisting under bumetanide in KCC2 cells, confirmation, counter-screen for KCC2 modulator project, cell-based, HEK293 KCC2, FluoZin2, secondary assay 3; 3,700 tested, 49% active; HEK293-KCC2 + bumetanide/ouabain; active compounds read high; shares compounds with Cl transport mod; normalized thallium flux at 10 µM;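 active means thallium entry rate above the same plate's blocked-transporter control wells by more than 3 SD; inconclusive means the two repeat wells disagree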;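 further: raw slope of fluorescence over initial fluorescence between 10 and 20 s after thallium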
KCC2 sec2: KCC2 modulators without ouabain present, confirmation, cell-based, HEK293 KCC2, thallium flux, FluoZin2, secondary assay 2; AID 1715, 2009; shares compounds with Cl transport mod; thallium flux FluoZin2 fluorescence; actives lie on both sides; F/F0 rise rate, 10–20 s post-thallium; normalized thallium flux at 10 µM; 3,700 tested, 23% active;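 active means thallium flux slope more than 3 SD above or below the plate's solvent-only control mean, mostly below; inconclusive means the two repeat wells disagreed; inactive means no significant shift from solvent-only controls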;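 further: raw slope with 0.1% DMSO as baseline and bumetanide as block control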
HEK293 Tl flux: thallium flux modulation in parental HEK cells, confirmation, counter-screen for KCC2 modulator project, cell-based, counterscreen 1 | shares compounds with Cl transport mod | HEK293 parental cells, thallium flux FluoZin2, ouabain; baseline-ratio fluorescence slope, 10–20 s after thallium | thallium flux rate (normalised fluorescence) at 10 µM | 3,700 tested, 46% active | AID 1716, 2009;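 active means thallium flux rate significantly above the same plate's solvent-only control wells, beyond their mean plus 3 SD; inconclusive means the two replicate wells gave conflicting results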
KCC2 retest ouab: KCC2 inhibitors and activators, ouabain retest, confirmation, HEK-KCC2 cells. 3,700 tested, 48% active. shares compounds with Cl transport mod. HEK293-KCC2, thallium flux FluoZin2 fluorescence; bidirectional: low = inhibitor, high = activator. raw Tl+ flux slope (below DMSO = inhibition, above = activation) at 10 µM;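 active means thallium flux slope beyond 3 SD from same-plate DMSO control mean in most replicates, usually higher, sometimes lower; inconclusive means repeat tests gave conflicting results; inactive means no significant difference from controls in most replicates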;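 further: slope of initial-normalized fluorescence between seconds 10 and 20 after thallium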
HEK counter2: native HEK Tl+ uptake effects, second counter-screen – HEK cells, counterscreen 2, counter-screen for KCC2 modulator project, confirmation; shares compounds with Cl transport mod; HEK293 parental, thallium flux FluoZin-2 fluorescence slope; thallium flux slope at 10 µM; 3,700 tested, 33% active; AID 1718, 2009;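 active means thallium flux slope above the same plate's solvent-control mean plus 3 SD in both duplicate wells; inconclusive means duplicate wells that disagreed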;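 further: run without ouabain in cells lacking the KCC2 cotransporter; slope of fluorescence scaled to its starting value between 10 and 20 s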
An asterisk follows results filed as active. The full list was thinned out, with hits kept by preference.

What do the screens show for `O=C(Nc1nc2ccsc2c(=O)s1)c1ccc(F)cc1`?
ABCB6 inh MLPCN: 95; p-CIP stab down: -4; Cl transport mod: 3.8*; V-ATPase pHluor: 3; Dynein cargo inh: 2; KCC2 sec1: 0.01; KCC2 bumet counter: inconclusive; KCC2 sec2: 0.032; HEK293 Tl flux: 0.011*; KCC2 retest ouab: 0.021; HEK counter2: 0.012

Results for Cc1ccccc1-c1nc(CS(=O)(=O)CC(=O)NCc2ccccc2)c(C)o1 ?
ABCB6 inh MLPCN: 99; p-CIP stab down: -14; Cl transport mod: -5*; V-ATPase pHluor: 3; Dynein cargo inh: 0.65; KCC2 sec1: 0.0053; KCC2 bumet counter: 0.0049; KCC2 sec2: inconclusive; HEK293 Tl flux: 0.0073; KCC2 retest ouab: inconclusive; HEK counter2: 0.011

What do the screens show for `N#CC(c1ccc(Cl)cc1)c1ccc2c(C(F)(F)F)cc(C(F)(F)F)nc2n1` (stereo not given)?
ABCB6 inh MLPCN: 110; p-CIP stab down: -6; Cl transport mod: 22*; V-ATPase pHluor: -50; Dynein cargo inh: 1.9; KCC2 sec1: 0.024*; KCC2 bumet counter: 0.14*; KCC2 sec2: 0.031; HEK293 Tl flux: 0.054*; KCC2 retest ouab: 0.067*; HEK counter2: 0.015*

What do the screens show for `Cc1ccc(NC(=S)N2CCCC(c3nc4ccccc4[nH]3)C2)cc1` (stereo not given)?
ABCB6 inh MLPCN: 98; p-CIP stab down: 3; Cl transport mod: 0.47; V-ATPase pHluor: 0; Dynein cargo inh: 1.8

Results for Cn1c(C(=O)N2CCc3ccccc3C2)cc2c(=O)n3ccccc3nc21 ?
ABCB6 inh MLPCN: 91; p-CIP stab down: -5; V-ATPase pHluor: 0; Dynein cargo inh: 3.7; KCC2 sec1: 0.0051; KCC2 bumet counter: 0.0063*; KCC2 sec2: 0.027; HEK293 Tl flux: 0.0073; KCC2 retest ouab: 0.015*; HEK counter2: 0.011

What do the screens show for `Cc1ccccc1-n1nc2c(c1NC(=O)COc1ccc(Cl)cc1)CS(=O)C2` (stereo not given)?
ABCB6 inh MLPCN: 98; p-CIP stab down: -3; Cl transport mod: 1.4; V-ATPase pHluor: -2; Dynein cargo inh: 0.48

What do the screens show for `CCOc1ccc(-c2cc(C(=O)NCc3ccccc3)[nH]n2)c(C)c1`?
ABCB6 inh MLPCN: 94

How did Cc1cccc(OCC(=O)Nc2ccccc2N2CCCCC2)c1 do in these assays?
ABCB6 inh MLPCN: 96; p-CIP stab down: -3; V-ATPase pHluor: -3; Dynein cargo inh: 0.81

What do the screens show for `C[C@@H]1CC[C@@]23COC(=O)C2=CCC[C@@H]3[C@@]1(C)CC/C(=C/CO)CO`?
ABCB6 inh MLPCN: 104; V-ATPase pHluor: 1

What do the screens show for `C=C(C)CN(CC)C(=O)CSc1nc(O)cc(=O)n1C1CCCC1`?
ABCB6 inh MLPCN: 93; p-CIP stab down: -2; Cl transport mod: 0.8; V-ATPase pHluor: 2; Dynein cargo inh: -0.13

How did Cc1ccc(NCC(=O)N/N=C/c2cccc(Oc3ccccc3)c2)cc1 do in these assays?
ABCB6 inh MLPCN: 94; p-CIP stab down: -7; Cl transport mod: -0.19; V-ATPase pHluor: 4; Dynein cargo inh: -0.43

Results for COc1ccc(-c2oc3ccccc3c(=O)c2OC(C)=O)cc1 ?
ABCB6 inh MLPCN: 94; p-CIP stab down: 7; Cl transport mod: 55*; V-ATPase pHluor: -3; Dynein cargo inh: 0.3; KCC2 sec1: 0.022*; KCC2 bumet counter: 0.09*; KCC2 sec2: 0.041; HEK293 Tl flux: inconclusive; KCC2 retest ouab: 0.071*; HEK counter2: inconclusive

How did Cc1nc2ccc(Cl)cc2n1C do in these assays?
ABCB6 inh MLPCN: 100; V-ATPase pHluor: -6

What do the screens show for `CCC(C)(C)n1nnnc1C(c1cccnc1)N1CCN(c2cccc(C(F)(F)F)c2)CC1` (stereo not given)?
ABCB6 inh MLPCN: 101; p-CIP stab down: -17; Cl transport mod: -3.2*; V-ATPase pHluor: 1; Dynein cargo inh: -0.8; KCC2 sec1: 0.0068; KCC2 bumet counter: 0.0039*; KCC2 sec2: 0.031; HEK293 Tl flux: inconclusive; KCC2 retest ouab: 0.018; HEK counter2: 0.01

Results for O=C(NCc1cccnc1)C1c2ccccc2C(=O)N1C1CCCCCC1 (stereo not given) ?
ABCB6 inh MLPCN: 91; p-CIP stab down: -5; Cl transport mod: -4.5*; V-ATPase pHluor: -1; Dynein cargo inh: -0.82; KCC2 sec1: 0.0099; KCC2 bumet counter: 0.0071; KCC2 sec2: 0.034; HEK293 Tl flux: 0.0088; KCC2 retest ouab: 0.023; HEK counter2: inconclusive

How did C/C(=N\NC(=O)c1ccc(F)cc1)c1ccc(NC(=O)Cc2ccccc2)cc1 do in these assays?
ABCB6 inh MLPCN: 100; p-CIP stab down: -2; V-ATPase pHluor: 0

How did CC(=O)Nc1nnc(-c2ccco2)o1 do in these assays?
ABCB6 inh MLPCN: 97; p-CIP stab down: 8; Cl transport mod: 0.08; V-ATPase pHluor: 2; Dynein cargo inh: -0.5
